Records with an inconclusive call do not appear.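 How the source made its calls, unless noted: active means viability increase at or above a cutoff of the median across tested compounds plus 3 SD (cut at about 8.5% in these data, passing the limit was not always enough); inconclusive means some gains above the cutoff, reason not given; inactive means the rest.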
Assays:
[1] = S. cerevisiae growth inhibition in permissive medium (OD615), pilot counter-assay for S. cerevisiae lifespan shortening project, permissive growth control (AID 705;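 active means growth inhibition above 25% in both replicates, a cutoff set 3 SD above the mean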); settings: OD615, 24 h, at 10 µM, hits give high values
Outline: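 System: engineered DeaD yeast; Medium: permissive raffinose/galactose medium; Compound dosing: 10 µM single dose, 0.25% DMSO; Incubation: 4 h cell pre-growth, 24 h exposure at 30 °C; Technique: OD at 615 nm; Evaluation: growth inhibition from lowered OD615 after 24 h.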

[2] = S. cerevisiae growth inhibition in restrictive medium, OD615, pilot screen, restrictive growth control, yeast lifespan reduction project (AID 706;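 active means growth inhibition above a set limit, 3 SD over mean compound inhibition, in both replicates, cut at about 43% in these data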;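 further: modified DeaD lifespan yeast strain shifted to restrictive glucose medium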); settings: OD615, 48 h, at 10 µM, hits give high values
Outline: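 Material: modified S. cerevisiae; buffer or medium: CSMM-D glucose medium; doses: one concentration, 10 µM final, 0.25% DMSO; incubation: 48 h compound exposure at 30 °C; detection: optical density at 615 nm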

[3] = doxorubicin toxicity protection in MRP-1 cells – H69AR cells, CellTiter-Glo, duplicate, MRP-1 activator project, pilot screen (AID 807); settings: H69AR viability with doxorubicin, CellTiter-Glo luminescence; at 10 µM; hits give high values;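 further: compound pretreatment 18-22 h then 72 h combined with doxorubicin; 0% = doxorubicin alone and 100% = vehicle without doxorubicin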
[4] = viability of PTEN-null HCT116 cells – cell-based, HCT116 clonal line, CellTiter-Glo, pilot screen (AID 824;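 active means viability at or below 27.92% in each of two runs, the all-compound median minus 4 SD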;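 further: 0% = 20 µM Hyamine control and 100% = vehicle cell control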); settings: HCT116 PTEN-deleted viability, 60 h, at 10 µM, hits give low values
[5] = RAM pathway blockade in budding yeast – dse1pr::URA3 reporter, 5-FOA selection, pilot screen (AID 869;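 active means inhibition over a set limit, the all-compound mean plus 3 SD, in both replicate runs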;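 further: 0% = DMSO wells with no growth and 100% = 10 µM 1-NA-PP1 with full growth; RAM network block rescues cells from 5-FOA so hits raise OD615 growth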); settings: S. cerevisiae dse1pr::URA3 5-FOA growth, OD615, 2 d; at 10 µM; hits give high values; strain carries analog-sensitive mutant Cbk1 kinase
[6] = RAM signaling pathway blockade in yeast – S. cerevisiae, Pdr1DBD-CYC8 efflux-inhibited sensitized strain, primary screen (AID 1298;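 active means RAM network inhibition above 8.4% in each of two replicates, 3 SD over the compound average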;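 further: 0% = DMSO untreated cells without growth and 100% = 10 µM 1-NA-PP1 full growth; higher means more yeast growth rescued from 5-FOA killing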); settings: S. cerevisiae cbk1-as DSE1-URA3 strain, 5-FOA growth OD615, 2 d; at 50 µM; hits give high values

COc1ccc(S(=O)(=O)N2CCCCC2C(=O)O)cc1OC (stereo not given)
inactive: growth inhibition [1] -7% | growth inhibition [2] -10.8% | viability increase [3] -0.69% | viability [4] 101% | inhibition [5] 2.17% | RAM network inhibition [6] 5.22%

O=C(Oc1c(Cl)cc(Cl)c2cccnc12)N1CCCCC1
inactive: growth inhibition [1] -11.5% | growth inhibition [2] -7.42% | viability increase [3] -3.65% | viability [4] 77.5% | inhibition [5] 0.535% | RAM network inhibition [6] -1.03%

O=c1c2c(nc3c(-c4ccccc4)c[nH]n13)CCCC2
inactive: growth inhibition [1] -7.02% | growth inhibition [2] -8.55% | viability increase [3] -5.26% | viability [4] 49.2% | inhibition [5] 1.02% | RAM network inhibition [6] 0.27%

COc1cc(NC(=O)COc2ccc(-n3cnnn3)cc2)c(OC)cc1Cl
inactive: growth inhibition [1] -3.27% | growth inhibition [2] -5.83% | viability increase [3] -5.31% | viability [4] 46.9% | inhibition [5] 2.55% | RAM network inhibition [6] 2.93%

CSc1nnc2c(n1)OC(c1cn(C)c3ccccc13)N(C(C)=O)c1ccccc1-2 (stereo not given)
inactive: growth inhibition [1] -8.46% | growth inhibition [2] -4.85% | viability increase [3] -2.79% | viability [4] 98.9% | inhibition [5] 1.54% | RAM network inhibition [6] 3.59%

CCC(=O)N1CCc2cc(Br)cc(S(=O)(=O)NCc3ccco3)c21
inactive: growth inhibition [1] -4% | growth inhibition [2] -12.8% | viability increase [3] -5.07% | viability [4] 96.8% | inhibition [5] 1.7% | RAM network inhibition [6] 1.85%

O=C(NCc1cccc(F)c1)c1noc2c1CCCC2
inactive: growth inhibition [1] -12.1% | growth inhibition [2] -19.5% | viability increase [3] -4.68% | viability [4] 32.7% | inhibition [5] 0.33% | RAM network inhibition [6] 3.14%

COc1ccc(-c2nc(SC)n(C)c(=O)c2C#N)cc1OC
inactive: growth inhibition [1] -6.31% | growth inhibition [2] -12.2% | viability increase [3] -4.81% | viability [4] 87.9% | inhibition [5] 0.12% | RAM network inhibition [6] 9.22%

CCN(CC)C(=O)CSc1nsc(SCC(=O)N(CC)CC)c1C#N
inactive: growth inhibition [1] -9.3% | growth inhibition [2] 6.27% | viability increase [3] -2.27% | viability [4] 95.3% | inhibition [5] 1.22% | RAM network inhibition [6] 6.13%

Cc1ccc2nc(NC(=O)c3cccs3)sc2c1
inactive: growth inhibition [1] -2.67% | growth inhibition [2] 10.6% | viability increase [3] -4.54% | viability [4] 69.2% | inhibition [5] 1.29% | RAM network inhibition [6] 4.15%

CN(CCNC(=O)c1cc2c(=O)n(C)c3ccccc3c2n1C)Cc1ccccc1
inactive: growth inhibition [1] -12% | growth inhibition [2] -7.87% | viability increase [3] -8.65% | viability [4] 41.1% | inhibition [5] 1.83% | RAM network inhibition [6] -0.47%

CCN1C=C(C(=O)OC)C(c2cccc(C)c2)C(C(=O)OC)=C1
inactive: growth inhibition [1] -1.2% | growth inhibition [2] -11.5% | viability increase [3] -3.43% | viability [4] 86% | inhibition [5] 3.02% | RAM network inhibition [6] 4.35%

COC(=O)c1c(C)oc2cc(Br)c(OCC(=O)C(C)(C)C)cc12
inactive: growth inhibition [1] -9.2% | growth inhibition [2] -14.9% | viability increase [3] -2.86% | viability [4] 90.9% | inhibition [5] 1.84% | RAM network inhibition [6] 3.84%

CC(c1ccccc1F)n1cc(C(=O)NCCc2ccco2)nn1 (stereo not given)
inactive: growth inhibition [1] -12.9% | growth inhibition [2] -9.79% | viability increase [3] -4.02% | viability [4] 76.3% | inhibition [5] 0.72% | RAM network inhibition [6] 0.46%

Cc1nc2nc(SCC(=O)N3CCOCC3)nn2c(C)c1Cc1ccccc1
inactive: growth inhibition [1] -0.01% | growth inhibition [2] 1.59% | viability increase [3] -3.4% | viability [4] 95.5% | inhibition [5] 1.7% | RAM network inhibition [6] 0.77%

CCOC(=O)N1CCc2c(sc(NC(=O)c3ccc(Cl)s3)c2C(N)=O)C1
inactive: growth inhibition [1] -0.755% | growth inhibition [2] 5.5% | viability increase [3] -2.73% | viability [4] 40% | inhibition [5] 0.53% | RAM network inhibition [6] -0.87%

Cc1ccc(S(=O)(=O)NC(=O)Nn2c(C)nnc2C)cc1
inactive: growth inhibition [1] -8.7% | growth inhibition [2] -6.25% | viability increase [3] -0.15% | viability [4] 102% | inhibition [5] 0.75% | RAM network inhibition [6] 4.31%

O=C1c2ccccc2N2C(=O)c3ccccc3C2N1Cc1ccco1 (stereo not given)
inactive: growth inhibition [1] -9.32% | growth inhibition [2] -5.68% | viability increase [3] -4.74% | viability [4] 85.1% | inhibition [5] 3.68% | RAM network inhibition [6] 3.03%

COCCNC(=O)C1c2ccccc2C(=O)N(CCOC)C1c1ccc(F)cc1 (stereo not given)
inactive: growth inhibition [1] -6.02% | growth inhibition [2] 3.31% | viability increase [3] -2.15% | viability [4] 101% | inhibition [5] 1.29% | RAM network inhibition [6] 0.46%

O=S(=O)(NCCc1csc(-c2cccnc2)n1)c1ccc2c(c1)OCCO2
inactive: growth inhibition [1] -5.61% | growth inhibition [2] 8.38% | viability increase [3] -0.72% | viability [4] 95.5% | inhibition [5] 1.71% | RAM network inhibition [6] -0.63%

— PubChem BioAssay
